Data on 5 molecules can be found in paper PMC10763047 (Chemical Science, 2023).

For assay [1], the target named is p110α (Homo sapiens, UniProt P42336, E545K). The assay can be described thus: Western blot of p110α degradation in MCF7 cells. Type of assay: cell-based. Particulars: pretreatment before WJ112-14. In short, it runs like this: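 MCF7 cells (p110α E545K) were exposed to test compound for 6 h, or 6 h and 24 h in some runs. Integrated PI3Kα western blot signals were normalised to α-tubulin and DMSO. SD came from biological triplicates at selected concentrations. Mechanistic runs used pretreatment with bortezomib, MLN4924 or TAK-243, a glutarimide-methylated CRBN-binding-dead analogue, and washout to follow p110α recovery.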
Chain of p110α (Homo sapiens, UniProt P42336, E545K) (P42336 whole entry E545K): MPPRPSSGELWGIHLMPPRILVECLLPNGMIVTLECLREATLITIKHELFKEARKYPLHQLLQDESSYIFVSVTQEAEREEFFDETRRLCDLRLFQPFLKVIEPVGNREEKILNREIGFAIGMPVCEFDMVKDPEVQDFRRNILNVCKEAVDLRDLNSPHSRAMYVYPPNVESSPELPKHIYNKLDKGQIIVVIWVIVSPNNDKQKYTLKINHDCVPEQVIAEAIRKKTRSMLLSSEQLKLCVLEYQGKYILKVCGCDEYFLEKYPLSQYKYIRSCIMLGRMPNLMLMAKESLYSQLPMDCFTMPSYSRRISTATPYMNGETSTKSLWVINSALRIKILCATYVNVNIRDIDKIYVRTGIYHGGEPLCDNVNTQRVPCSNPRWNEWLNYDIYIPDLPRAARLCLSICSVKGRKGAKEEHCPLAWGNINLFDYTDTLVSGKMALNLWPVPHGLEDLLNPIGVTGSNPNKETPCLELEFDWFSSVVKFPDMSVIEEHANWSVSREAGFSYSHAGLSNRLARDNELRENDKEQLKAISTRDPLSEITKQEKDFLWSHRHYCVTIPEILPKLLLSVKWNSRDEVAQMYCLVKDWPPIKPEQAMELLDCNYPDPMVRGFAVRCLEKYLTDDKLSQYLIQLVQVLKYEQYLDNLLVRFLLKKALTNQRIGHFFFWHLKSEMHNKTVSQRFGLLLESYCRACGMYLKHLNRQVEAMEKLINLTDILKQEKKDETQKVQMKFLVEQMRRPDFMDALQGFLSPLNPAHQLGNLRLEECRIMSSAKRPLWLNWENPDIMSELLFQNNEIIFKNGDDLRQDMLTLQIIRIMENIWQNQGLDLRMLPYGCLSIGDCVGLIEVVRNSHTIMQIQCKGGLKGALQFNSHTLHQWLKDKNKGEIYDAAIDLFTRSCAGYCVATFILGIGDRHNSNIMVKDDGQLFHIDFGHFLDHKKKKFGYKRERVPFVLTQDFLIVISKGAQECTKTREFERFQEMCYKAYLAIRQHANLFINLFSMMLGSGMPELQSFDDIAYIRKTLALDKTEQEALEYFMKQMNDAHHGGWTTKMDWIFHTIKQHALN
Chain of p110α (Homo sapiens, UniProt P42336, E545K) (P27986 whole entry partner): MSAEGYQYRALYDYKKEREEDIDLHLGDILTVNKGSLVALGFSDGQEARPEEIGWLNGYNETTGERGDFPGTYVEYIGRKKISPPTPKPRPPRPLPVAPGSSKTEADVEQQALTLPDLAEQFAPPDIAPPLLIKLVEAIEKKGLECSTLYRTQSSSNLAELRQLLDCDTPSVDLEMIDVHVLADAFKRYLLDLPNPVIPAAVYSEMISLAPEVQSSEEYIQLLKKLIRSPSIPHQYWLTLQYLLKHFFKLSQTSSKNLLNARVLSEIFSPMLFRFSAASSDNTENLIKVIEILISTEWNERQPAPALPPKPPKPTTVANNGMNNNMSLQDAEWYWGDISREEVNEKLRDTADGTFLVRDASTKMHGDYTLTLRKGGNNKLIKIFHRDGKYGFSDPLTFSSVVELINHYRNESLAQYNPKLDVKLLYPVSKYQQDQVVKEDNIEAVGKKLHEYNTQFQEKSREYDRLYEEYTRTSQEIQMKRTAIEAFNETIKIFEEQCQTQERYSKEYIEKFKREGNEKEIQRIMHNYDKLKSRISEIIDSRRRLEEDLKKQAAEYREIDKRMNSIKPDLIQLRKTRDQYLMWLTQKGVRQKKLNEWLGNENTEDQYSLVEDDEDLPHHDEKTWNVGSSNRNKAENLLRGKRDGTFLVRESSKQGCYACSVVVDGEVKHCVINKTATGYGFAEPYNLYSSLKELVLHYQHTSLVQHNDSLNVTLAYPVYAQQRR
A general note: In western blotting, separated proteins are transferred to a membrane and probed.

Assay [2] deals with p110α. In words: Western blot of p110α degradation in a panel of cell lines. Particulars: MCF7 and T47D cell lines. The class given is cell-based.

Molecules are shown by their SMILES.

In the case of `NS(=O)(=O)OC[C@@H]1C[C@@H](n2ccc3c(N[C@H]4CCc5ccccc54)ncnc32)C[C@@H]1O` [MLN4924], the “rescue of p110α from WJ112-14 degradation by pretreatment” value (from here on “rescue”) in assay [1] is “full rescue of p110α”. In the case of `NS(=O)(=O)OC[C@H]1C[C@@H](Nc2ccnc3cc(-c4cccc(SC(F)(F)F)c4)nn23)[C@H](O)[C@@H]1O` [TAK-243], the “rescue” value in assay [1] is “full rescue of p110α”. On to `CC(C)C[C@H](NC(=O)[C@H](Cc1ccccc1)NC(=O)c1cnccn1)B(O)O` [bortezomib], for which, in assay [1], the “rescue” value is recorded as “full rescue of p110α”. Turning to `Nc1cccc2c1C(=O)N(C1CCC(=O)NC1=O)C2=O` (centres unmarked) [pomalidomide], the “rescue” value in assay [1] is listed as “rescue of p110α”. With `Cc1nc(-c2cn3c(n2)-c2ccc(-c4cnn(C(C)(C)C(N)=O)c4)cc2OCC3)n(C(C)C)n1` [taselisib], the p110α degradation result in assay [2] was “inactive”.
